Among the data in the RNAGym collection of RNA variant scans (doi:10.1126/science.aae0568) are yeast fitness values, retold here.

Variants at the floor of the assay were thinned out.

Sequences and labels used below:
B1: tRNA (parent)
chain: GUUCCGUUGGCGUAAUGGUAACGCGUCUCCCUCCUAAGGAGAAGACUGCGGGUUCGAGUCCCGUACGGAACG

In the data set the parent is B1. Kind of data set: yeast fitness relative to wild type (ratio to wild type); higher = fitter; tRNA-Arg(CCU), competitive growth, 37 C, YPD. In short, it runs like this:
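For this measurement, the tRNA-Arg(CCU) gene was varied by chemical synthesis at a 3% per-site mutation rate across 69 sites, and each variant was placed at the native genomic locus in Saccharomyces cerevisiae. The pooled strains went through a 24-hour competition in YPD at 37°C in six parallel replicates, with amplicons from start and end populations read by 100-nucleotide paired-end sequencing. Darwinian fitness relative to wild type followed from the change in each genotype's frequency. Genotypes needed ≥ 100 starting reads, and estimates < 0.5 were set to 0.5.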
Regarding U8C C27G A42G C60U U64A C66A G68A A69G, the yeast fitness is 0.543. As to U7C U16G C29U C31A C46U, the yeast fitness was 0.566. For the variant U7G U8C A70U, the yeast fitness amounted to 0.588.

With U7C G41A A42C G50C, the yeast fitness turned out to be 0.592. Take U7C A37C C60G G63A A65U A70C: the yeast fitness was no more than 0.5. With U8C C30U U47A G67C, the yeast fitness is no more than 0.5. In the case of U7C G9A U13C A21U G38C C46A, the yeast fitness was no more than 0.5. With U8A U13A A20C A21U A42U, the yeast fitness is no more than 0.5. The figure for U7A U47G is 0.557; for U8A G9A A36C C61G G67C it is 0.797. Regarding U7C C62G, the yeast fitness worked out at 0.61. On to U7C C62U, for which the yeast fitness worked out at 0.802. As for U8A G38C G48A, the yeast fitness was no more than 0.5. For U7C A20U A40C C46U C55G A70U the value was 0.582; for U8A C11A A36G C61G, no more than 0.5; for U8C C30G C31G, 0.58. In the case of U8A C24A U28C C61U U64A A69G, the yeast fitness is no more than 0.5.

For U7C C33U G67A, the yeast fitness was no more than 0.5. U8A A14G C49G: the yeast fitness came to 0.538.

Turning to U7C U8A C27U, the yeast fitness is no more than 0.5. Regarding U7G C27G C30A C62G, the yeast fitness was no more than 0.5. As to U7C G17A C55A, the yeast fitness was no more than 0.5. On to U8A U19A G50C, for which the yeast fitness was no more than 0.5. On to U8A G18C C24A U32C G52C G56A, for which the yeast fitness was no more than 0.5. U8A U13A: the yeast fitness worked out at 0.606. Turning to U8C A14U, the yeast fitness is 0.805. U7G U35A A43C: the yeast fitness was determined as 0.532. The figure for U8A G9C G38A A40C U59C is 0.638; for U7G C24U A45G it is 0.601. As for U8C A21U U32A C55G, the yeast fitness amounted to 0.517. Consider U7G A70U, for which the yeast fitness is 1.01. The figure for U7C G9A U13C A21U G56A is no more than 0.5. In the case of U7G G41A, the yeast fitness was determined as 0.776. For the variant U7C U32G G68C, the yeast fitness is no more than 0.5. Regarding U7G C30U A36G C55G, the yeast fitness was no more than 0.5. Take U8A A20U A70C: the yeast fitness is 0.56.

For U8A G10A G39A, the yeast fitness was determined as 0.626.

Consider U8A A40U A70C, for which the yeast fitness is 0.547. For U8C C31G G51A G68C the value was no more than 0.5; for U7C C22U C29G G56A A70U, no more than 0.5. Turning to U8C A36U G50C, the yeast fitness is no more than 0.5. Consider U7G A14U U19A C22U C61A, for which the yeast fitness was no more than 0.5. Regarding U8C C22G C49U A69U, the yeast fitness was 0.573.

As for U8A C30G G56C A57G G68A A69C, the yeast fitness was no more than 0.5. In the case of U8A C34G A65U C66A, the yeast fitness was no more than 0.5.

For U7C A15U A69U, the yeast fitness was 0.527. As to U8C C49G, the yeast fitness turned out to be 1.01. Consider U8A U16G C30U C33G A37C A43G, for which the yeast fitness is no more than 0.5.

Consider U7G C27U, for which the yeast fitness is 0.792. As to U8C C22U G23C C33G C49U, the yeast fitness was no more than 0.5. For the variant U7G C30U G38A G50A, the yeast fitness stood at 0.589. Turning to U8C C24U A65C, the yeast fitness came to 0.59. Take U8A G25A C29G A37C: the yeast fitness came out at 0.646. Regarding U8C A70G, the yeast fitness was 0.971.

Turning to U8C C27U C34G C60A, the yeast fitness stood at 0.503.

Regarding U8C C31U C46A C49A, the yeast fitness was no more than 0.5. As to U7C C34U C49A G56C C62A A65C, the yeast fitness was no more than 0.5. The figure for U8A C31U A69C is 0.557. Regarding U8A G18A C30A U32A U35A G67A, the yeast fitness was no more than 0.5. With U7C A42U A70U, the yeast fitness turned out to be 0.584. For U7C U32G, the yeast fitness was found to be 0.576. For U7G C22G G50A the value was 0.514. On to U7G C31U C33G A42U, for which the yeast fitness was 0.563. Consider U7C A20U C29U C30G C34A U35A C66A, for which the yeast fitness is no more than 0.5. For the variant U7C C46U C61A G67A, the yeast fitness amounted to 0.561. For U7C A21G A42U G58A, the yeast fitness turned out to be 0.552. With U8A C24G G48C C49U U64A, the yeast fitness is no more than 0.5. On to U8A U19C G48C U59A C61U C66U, for which the yeast fitness is no more than 0.5.

For the variant U8C A14C C55U C61G C62G, the yeast fitness was no more than 0.5. U7C A14U G68A: the yeast fitness is no more than 0.5.

Regarding U8C A37G G50A A69U, the yeast fitness is no more than 0.5. As to U7C C11U A37C, the yeast fitness was no more than 0.5. For U7C U53G, the yeast fitness was no more than 0.5.

For U7G G39A C66U A69U, the yeast fitness is no more than 0.5. For U7G C29A C34A C62A the value was no more than 0.5. In the case of U7C A45C A70G, the yeast fitness is no more than 0.5. With U8C C24A U35G G52A U64A, the yeast fitness was no more than 0.5. As for U7C G44C, the yeast fitness stood at 0.84. As for U7C U13C C31G C34U C55U G58A C61U, the yeast fitness is no more than 0.5. With U7G G39A C55U G68C, the yeast fitness turned out to be 0.594.

Regarding U7G C29G C46U A65U, the yeast fitness is no more than 0.5.

As to U8A G44A G67C, the yeast fitness is no more than 0.5.

As to U7G C30U U47A, the yeast fitness was no more than 0.5. In the case of U7G G39C A57G, the yeast fitness was no more than 0.5. The figure for U7G C11A C22G C30G is no more than 0.5; for U8C C55U G58A it is no more than 0.5. For U8A A36U C55G U59C, the yeast fitness was found to be 0.579. On to U8A U16A C29G A40G A42G C46G A65U, for which the yeast fitness is no more than 0.5. The figure for U8C C11U C22G C55G G63C is no more than 0.5. As for U7C G48A, the yeast fitness was 0.884.

Take U7C G48C: the yeast fitness worked out at 0.828.

For U7G C22G U28A C31G C55A G68C, the yeast fitness is no more than 0.5. U7G C62U: the yeast fitness stood at 0.893. The figure for U7C U28C C55U is no more than 0.5. For U8A G10A A69U, the yeast fitness is 0.542. For U8A U54A C55U G68A A69U, the yeast fitness was 0.507.

In the case of U7G C34A, the yeast fitness was 0.757. For U7C U35C the value was 0.86; for U7C C33G A40G, no more than 0.5; for U7C G41A A42C G50C A70G, 0.571. For U7C C11A the value was 0.556. For the variant U7G U13A, the yeast fitness amounted to 0.898. With U7C U32C C33G A70G, the yeast fitness is no more than 0.5.

U8C C27A U47A G56C A69C: the yeast fitness is no more than 0.5. The figure for U7C A14G A43U C49G is no more than 0.5. The figure for U7C A14G C33G G68C is no more than 0.5; for U7G U19C it is 0.767; for U8A C22G C46G C66U it is 0.567. Take U7G C27G G39C U47C C49G A57G: the yeast fitness was no more than 0.5. For U8A C31G C34U C55U G58A C61U the value was no more than 0.5; for U7C G41U G58C, no more than 0.5; for U7C C29A A65G, no more than 0.5. Consider U8C A45C, for which the yeast fitness came out at 0.802.

For the variant U7G G38A A40G C66A, the yeast fitness is no more than 0.5.

As to U8A A20C U35A G38C, the yeast fitness was no more than 0.5. For the variant U7G U28C G41C G58C, the yeast fitness is no more than 0.5.

As for U8C C46U G51C, the yeast fitness is no more than 0.5. For U7C A43G U47C U59C, the yeast fitness is no more than 0.5. For the variant U8A C34U, the yeast fitness amounted to 0.508. Consider U8A A36U C55G G58A U59C A69C, for which the yeast fitness is no more than 0.5. Regarding U8A C24A A70U, the yeast fitness was no more than 0.5. Take U8A U13A G48C: the yeast fitness was 0.516. For U8A C22G, the yeast fitness turned out to be 0.7. For U8C C22A C33G G39C C46U C66U the value was 0.536. As for U8C C22G C60A, the yeast fitness came out at 0.609.

Regarding U8A G23A C30G U59A A70C, the yeast fitness is no more than 0.5. For U8A C61A the value was 0.753; for U7C C49G G63A, 0.748. With U7C C33A A40U A57C, the yeast fitness was 0.662. Consider U7G A40U, for which the yeast fitness worked out at 0.985.

For the variant U8C A14G G56C, the yeast fitness is no more than 0.5. Consider U7G C24U C33U, for which the yeast fitness was 0.568. On to U7C C34U G52C, for which the yeast fitness is 0.579. Consider U7G U35A C49G C60A, for which the yeast fitness is no more than 0.5. U8C C34U: the yeast fitness amounted to 0.728. On to U8C A14C G18A C31U, for which the yeast fitness is no more than 0.5.

Take U8A G12A A14C C31A G41C C49A G56A: the yeast fitness was determined as 0.563. The figure for U8A A15U C29G G41A C49G A57G is no more than 0.5; for U8A C29A it is no more than 0.5.

On to U8A C49U A69U, for which the yeast fitness came to 0.537.

With U7C G67U A70U, the yeast fitness was found to be 0.544. The figure for U8A C30U is 0.665. In the case of U8A C30G, the yeast fitness was no more than 0.5. Regarding U8A G10A G58C A69U, the yeast fitness is no more than 0.5. On to U7C A15U C29A G38C, for which the yeast fitness was no more than 0.5. The figure for U7G C27G A40U C49G is no more than 0.5; for U8C C31U A45C U47C it is no more than 0.5; for U8A U26C G38A it is no more than 0.5.

On to U8A C22U A43G C66A, for which the yeast fitness is no more than 0.5.

For the variant U8A C49G A57C, the yeast fitness was no more than 0.5. Take U8A C24U C31G: the yeast fitness is no more than 0.5. Turning to U7C G41A A42C G50C G67C, the yeast fitness is no more than 0.5. U8C C24G A57G: the yeast fitness was no more than 0.5. Turning to U7C C24G, the yeast fitness was determined as 0.645.

On to U8A G18A U32A G58A, for which the yeast fitness was no more than 0.5. As for U8A A40G C61G, the yeast fitness was no more than 0.5.

In the case of U8C A14C C24G G68A, the yeast fitness was no more than 0.5.

With U8C C11A U54C, the yeast fitness is no more than 0.5. Consider U8A A14C C31A G41C C49A, for which the yeast fitness was found to be 0.562. For the variant U7C G12A C31U G52A, the yeast fitness is no more than 0.5. The figure for U8A A21G C27U G52C is no more than 0.5.

With U8C A21U C30G G58C, the yeast fitness was no more than 0.5. The figure for U7G A21G U26C C31A G38C is no more than 0.5; for U7C C49A C62U A70U it is no more than 0.5; for U8C C11U C29A it is no more than 0.5. Turning to U7G C27G U28G, the yeast fitness amounted to 0.531.

On to U8A C29U C34U G58C, for which the yeast fitness is no more than 0.5.
